Converted amounts (≈) assume the structure as drawn.
Experiments:
Type in all cases: functional
[1] = system: Stenotrophomonas maltophilia; test: Antimicrobial activity against Stenotrophomonas maltophilia clinical isolate after 18 to 22 hrs by broth microdilution method
Haemophilus influenzae = test: Antimicrobial activity against beta-lactamase-negative Haemophilus influenzae clinical isolate after 18 to 22 hrs by broth microdilution method
[2] = system: Staphylococcus epidermidis; test: Antimicrobial activity against methicillin-resistant Staphylococcus epidermidis clinical isolate after 18 to 22 hrs by broth microdilution method
[3] = system: Staphylococcus epidermidis; test: Antimicrobial activity against methicillin-susceptible Staphylococcus epidermidis clinical isolate after 18 to 22 hrs by broth microdilution method
Streptococcus pneumoniae = test: Antimicrobial activity against penicillin-resistant Streptococcus pneumoniae clinical isolate after 18 to 22 hrs by broth microdilution method
[4] = system: Enterococcus casseliflavus; test: Antimicrobial activity against Enterococcus casseliflavus clinical isolate after 18 to 22 hrs by broth microdilution method
Enterococcus durans [5] = test: Antimicrobial activity against Enterococcus durans clinical isolate after 18 to 22 hrs by broth microdilution method
Enterobacter cloacae [6] = test: Antimicrobial activity against Enterobacter cloacae clinical isolate after 18 to 22 hrs by broth microdilution method
Escherichia coli [7] = test: Antimicrobial activity against Escherichia coli clinical isolate after 18 to 22 hrs by broth microdilution method
Klebsiella pneumoniae = test: Antimicrobial activity against Klebsiella pneumoniae clinical isolate after 18 to 22 hrs by broth microdilution method
Klebsiella oxytoca = test: Antimicrobial activity against Klebsiella oxytoca clinical isolate after 18 to 22 hrs by broth microdilution method
Morganella morganii = test: Antimicrobial activity against Morganella morganii clinical isolate after 18 to 22 hrs by broth microdilution method
Providencia rettgeri = test: Antimicrobial activity against Providencia rettgeri clinical isolate after 18 to 22 hrs by broth microdilution method
Acinetobacter junii = test: Antimicrobial activity against Acinetobacter junii clinical isolate after 18 to 22 hrs by broth microdilution method
Acinetobacter lwoffii = test: Antimicrobial activity against Acinetobacter lwoffii clinical isolate after 18 to 22 hrs by broth microdilution method
[8] = system: Staphylococcus epidermidis; test: Antimicrobial activity against methicillin-resistant Staphylococcus epidermidis clinical isolate after 18 to 22 hrs by broth microdilution method in presence of beta-lactamase inhibitor BLI-489
How it was run: (§1)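 CLSI broth microdilution in Mueller-Hinton II broth. Antibiotic in serial dilution with the β-lactamase inhibitor held at a constant 4 μg/ml. Inoculum 10^5 CFU/ml. Incubated 18 to 22 h at 35°C in ambient air.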

Enterococcus faecium = test: Antimicrobial activity against vancomycin-resistant Enterococcus faecium clinical isolate after 18 to 22 hrs by broth microdilution method in presence of beta-lactamase inhibitor Tazobactam; how it was run: as §1
Streptococcus agalactiae = test: Antimicrobial activity against Streptococcus agalactiae clinical isolate after 18 to 22 hrs by broth microdilution method in presence of beta-lactamase inhibitor Tazobactam
How it was run: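 Streptococcal isolates were tested with piperacillin-tazobactam by CLSI broth microdilution in Mueller-Hinton II broth supplemented with 5% lysed horse blood. Inoculum was 10^5 CFU/ml, incubated 18 to 22 h at 35°C in ambient air. Visual endpoint: lowest concentration with complete inhibition.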

Bacteroides fragilis = test: Antimicrobial activity against Bacteroides fragilis clinical isolate after 18 to 22 hrs by broth microdilution method in presence of beta-lactamase inhibitor Tazobactam
[9] = system: Enterococcus casseliflavus; test: Antimicrobial activity against Enterococcus casseliflavus clinical isolate after 18 to 22 hrs by broth microdilution method in presence of beta-lactamase inhibitor Tazobactam
How it was run: (§2)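 Piperacillin-tazobactam was tested on recent clinical isolates by CLSI broth microdilution in Mueller-Hinton II broth, with tazobactam at constant 4 μg/ml. Wells held 10^5 CFU/ml and were incubated 18 to 22 h at 35°C in ambient air. MIC was the lowest concentration with no growth visible to the unaided eye.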

Enterococcus durans [10] = test: Antimicrobial activity against Enterococcus durans clinical isolate after 18 to 22 hrs by broth microdilution method in presence of beta-lactamase inhibitor Tazobactam; how it was run: as §2
Escherichia coli [11] = test: Antimicrobial activity against Escherichia coli clinical isolate after 18 to 22 hrs by broth microdilution method in presence of beta-lactamase inhibitor BLI-489
How it was run: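 CLSI broth microdilution in Mueller-Hinton II broth. Serial dilutions of piperacillin were tested with BLI-489 held at a constant 4 μg/ml. Inoculum was 10^5 CFU/ml. Plates were incubated 18 to 22 h at 35°C in ambient air. MIC was the lowest concentration giving complete growth inhibition by unaided eye.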

Enterobacter cloacae [12] = test: Antimicrobial activity against Enterobacter cloacae clinical isolate after 18 to 22 hrs by broth microdilution method in presence of beta-lactamase inhibitor Tazobactam; how it was run: as §2
Citrobacter freundii [13] = test: Antimicrobial activity against AmpC beta-lactamase-producing Citrobacter freundii clinical isolate after 18 to 22 hrs by broth microdilution method in presence of beta-lactamase inhibitor Tazobactam; how it was run: as §2
Citrobacter koseri [14] = test: Antimicrobial activity against Citrobacter koseri clinical isolate after 18 to 22 hrs by broth microdilution method in presence of beta-lactamase inhibitor Tazobactam; how it was run: as §2
Klebsiella aerogenes = test: Antimicrobial activity against AmpC beta-lactamase-producing Enterobacter aerogenes clinical isolate after 18 to 22 hrs by broth microdilution method in presence of beta-lactamase inhibitor BLI-489
How it was run: (§3)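 CLSI broth microdilution in Mueller-Hinton II broth. Piperacillin serial dilutions were combined with BLI-489 held constant at 4 μg/ml. Inoculum was 10^5 CFU/ml. Plates were incubated 18 to 22 h at 35°C in ambient air. MIC was the lowest concentration completely inhibiting growth seen by the unaided eye. Piperacillin-tazobactam interpretive criteria were applied.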

Citrobacter koseri [15] = test: Antimicrobial activity against Citrobacter koseri clinical isolate after 18 to 22 hrs by broth microdilution method in presence of beta-lactamase inhibitor BLI-489; how it was run: as §3
Citrobacter freundii [16] = test: Antimicrobial activity against Citrobacter freundii clinical isolate after 18 to 22 hrs by broth microdilution method in presence of beta-lactamase inhibitor BLI-489; how it was run: as §3
[17] = system: Acinetobacter calcoaceticus; test: Antimicrobial activity against Acinetobacter calcoaceticus clinical isolate after 18 to 22 hrs by broth microdilution method in presence of beta-lactamase inhibitor Tazobactam; how it was run: as §2
Acinetobacter baumannii = test: Antimicrobial activity against Acinetobacter baumannii clinical isolate after 18 to 22 hrs by broth microdilution method in presence of beta-lactamase inhibitor BLI-489; how it was run: as §3

## C[C@H]1COc2c(N3CCN(C)CC3)c(F)cc3c(=O)c(C(=O)O)cn1c23.C[C@H]1COc2c(N3CCN(C)CC3)c(F)cc3c(=O)c(C(=O)O)cn1c23.O [LEVOFLOXACIN]
[1]
  MIC50: 1 µg/mL
  MIC90: 4 µg/mL
Haemophilus influenzae
  MIC: ≤ 0.015 µg/mL
  MIC50: ≤ 0.015 µg/mL
  MIC90: ≤ 0.015 µg/mL
[2]
  MIC50: 2 µg/mL
  MIC90: > 16 µg/mL
[3]
  MIC50: 0.12 µg/mL
  MIC90: 0.25 µg/mL
Streptococcus pneumoniae
  MIC50: 1 µg/mL
  MIC90: 1 µg/mL
[4]
  MIC50: 1 µg/mL
  MIC90: 8 µg/mL
Enterococcus durans [5]
  MIC50: 1 µg/mL
  MIC90: 8 µg/mL
Enterobacter cloacae [6]
  MIC50: 0.06 µg/mL
  MIC90: > 16 µg/mL
Escherichia coli [7]
  MIC50: 0.03 µg/mL
  MIC90: 8 µg/mL
Klebsiella pneumoniae
  MIC50: 0.06 µg/mL
  MIC90: 0.5 µg/mL
Klebsiella oxytoca
  MIC50: 0.03 µg/mL
  MIC90: 0.25 µg/mL
Morganella morganii
  MIC50: 0.03 µg/mL
  MIC90: > 16 µg/mL
Providencia rettgeri
  MIC50: 1 µg/mL
  MIC90: 16 µg/mL
Acinetobacter junii
  MIC50: 0.12 µg/mL
  MIC90: 2 µg/mL
Acinetobacter lwoffii
  MIC50: 0.12 µg/mL
  MIC90: 2 µg/mL

## CCN1CCN(C(=O)N[C@@H](C(=O)N[C@@H]2C(=O)N3[C@@H]2SC(C)(C)[C@@H]3C(=O)O)c2ccccc2)C(=O)C1=O [PIPERACILLIN]
[1]
  MIC: > 128 µg/mL
  MIC50: > 128 µg/mL
  MIC90: > 128 µg/mL
Haemophilus influenzae
  MIC50: 0.015 µg/mL (≈ 0.029 µM)
  MIC90: 0.03 µg/mL (≈ 0.058 µM)
[2]
  MIC50: 8 µg/mL (≈ 15.5 µM)
  MIC90: 64 µg/mL (≈ 124 µM)
[8]
  MIC50: 0.5 µg/mL
  MIC90: 8 µg/mL
[3]
  MIC50: 2 µg/mL (≈ 3.86 µM)
  MIC90: 8 µg/mL (≈ 15.5 µM)
Enterococcus faecium
  MIC: > 128 µg/mL
  MIC50: > 128 µg/mL
Streptococcus pneumoniae
  MIC50: 2 µg/mL (≈ 3.86 µM)
  MIC90: 4 µg/mL (≈ 7.73 µM)
Streptococcus agalactiae
  MIC50: 0.12 µg/mL
  MIC90: 0.25 µg/mL
Bacteroides fragilis
  MIC50: 0.06 µg/mL
  MIC90: 0.25 µg/mL
[4]
  MIC50: 4 µg/mL (≈ 7.73 µM)
  MIC90: 16 µg/mL (≈ 30.9 µM)
[9]
  MIC50: 4 µg/mL
  MIC90: 16 µg/mL
Enterococcus durans [5]
  MIC50: 4 µg/mL (≈ 7.73 µM)
  MIC90: 16 µg/mL (≈ 30.9 µM)
Enterococcus durans [10]
  MIC50: 4 µg/mL
  MIC90: 16 µg/mL
Escherichia coli [11]
  MIC50: 64 µg/mL
  MIC90: 128 µg/mL
Enterobacter cloacae [6]
  MIC50: 4 µg/mL (≈ 7.73 µM)
  MIC90: > 128 µg/mL
Enterobacter cloacae [12]
  MIC50: 2 µg/mL
  MIC90: > 128 µg/mL
Escherichia coli [7]
  MIC50: 2 µg/mL (≈ 3.86 µM)
  MIC90: > 128 µg/mL
Klebsiella pneumoniae
  MIC50: 8 µg/mL (≈ 15.5 µM)
  MIC90: 128 µg/mL (≈ 247 µM)
Citrobacter freundii [13]
  MIC50: 8 µg/mL
  MIC90: > 128 µg/mL
Citrobacter koseri [14]
  MIC50: 2 µg/mL
  MIC90: 16 µg/mL
Klebsiella aerogenes
  MIC50: 2 µg/mL
  MIC90: 8 µg/mL
Citrobacter koseri [15]
  MIC50: 2 µg/mL
  MIC90: 8 µg/mL
Citrobacter freundii [16]
  MIC50: 2 µg/mL
  MIC90: 16 µg/mL
Klebsiella oxytoca
  MIC50: 8 µg/mL (≈ 15.5 µM)
  MIC90: 64 µg/mL (≈ 124 µM)
Morganella morganii
  MIC50: 8 µg/mL (≈ 15.5 µM)
  MIC90: > 128 µg/mL
Providencia rettgeri
  MIC50: 2 µg/mL (≈ 3.86 µM)
[17]
  MIC50: > 128 µg/mL
  MIC90: > 128 µg/mL
Acinetobacter baumannii
  MIC50: > 128 µg/mL
  MIC90: > 128 µg/mL
Acinetobacter junii
  MIC50: 4 µg/mL (≈ 7.73 µM)
  MIC90: 128 µg/mL (≈ 247 µM)
Acinetobacter lwoffii
  MIC50: 4 µg/mL (≈ 7.73 µM)
  MIC90: 128 µg/mL (≈ 247 µM)

Reference: ChEMBL document CHEMBL1629583, “Establishment of in vitro susceptibility testing methodologies and comparative activities of piperacillin in combination with the penem {beta}-lactamase inhibitor BLI-489” (2009)
